Results of several laboratories.
PFF0160c: Dihydroorotate dehydrogenase (quinone), mitochondrial (PFF0160c, Plasmodium falciparum, UniProt Q08210)
PFF0160c E182D: Dihydroorotate dehydrogenase (quinone), mitochondrial (PFF0160c, Plasmodium falciparum, UniProt Q08210, E182D)
PROC: Vitamin K-dependent protein C (PROC, Homo sapiens, UniProt P04070)

SMILES | target | test | IC50 [nM]
COc1ccc(-n2ccnc2SCC(=O)Nc2cc(C)ccc2C)c(OC)c1 | PFF0160c | enzyme activity, inhibitor, absorbance | 324
Cc1noc2nc(C(F)(F)F)nc(Nc3ccc(C(F)(F)F)cc3)c12 | PFF0160c | enzyme activity, inhibitor, absorbance | 610
CCc1nc2nc(C)cc(Nc3ccc(F)c(Cl)c3)n2n1 | PFF0160c E182D | enzyme activity, inhibitor, absorbance | > 10000
Cc1c(C2(c3cccc(C(F)(F)F)c3)CC2)c[nH]c1C(=O)NC(C)c1nc[nH]n1 (stereo not drawn) | PFF0160c | enzyme activity, inhibitor, absorbance | 30000
Cc1nc(NC2CCc3ccc(Cl)cc3C2)c2c(C)noc2n1 (stereo not drawn) | PFF0160c | enzyme activity, inhibitor, absorbance | 17
CCc1nc2nc(C)cc(Nc3ccc4c(c3)OCCO4)n2n1 | PFF0160c E182D | enzyme activity, inhibitor, absorbance | > 10000
Cc1ccc(O)c([C@H](CCN(C(C)C)C(C)C)c2ccccc2)c1 | Kappa-type opioid receptor (OPRK1, Homo sapiens, UniProt P41145) | ligand displacement, radioligand | 6710
Cc1nc(NC2Cc3cc(F)c(F)cc3C2)c2c(C(F)(F)F)noc2n1 | PFF0160c | enzyme activity, inhibitor, absorbance | 22
CC[C@H]1NC(=O)[C@@H]2CSC(=N2)[C@H](Cc2ccccc2)N(C)C(=O)[C@@H]2CCCN2C(=O)[C@H](C(C)C)N(C)C(=O)[C@H](Cc2ccccc2)OC(=O)[C@H](C)[C@@H](C)NC(=O)[C@@H]([C@@H](C)O)NC(=O)[C@@H](CC(C)C)N(C)C(=O)[C@@H]2CSC1=N2 | PROC | enzyme activity, inhibitor | 62000
Cc1noc2nc(C(F)(F)F)nc(Nc3ccc(S(F)(F)(F)(F)F)cc3)c12 | PFF0160c | enzyme activity, inhibitor, absorbance | 250
Cc1c(Cc2ccc(F)c(F)c2)c[nH]c1C(=O)NC(C)c1nc[nH]n1 (stereo not drawn) | PFF0160c | enzyme activity, inhibitor, absorbance | > 100000
CC1CN(Cc2ccc(-c3ccc(C(=O)NCC4CCCO4)cn3)cc2)CC(C)O1 (stereo not drawn) | PFF0160c E182D | enzyme activity, inhibitor, absorbance | 3280
CCOC(=O)c1ccc(OC(=O)CCCCCN=C(N)N)cc1 | PROC | enzyme activity, inhibitor | 1400
Cc1noc2nc(C(F)(F)F)nc(NC3Cc4cc(F)c(F)cc4C3)c12 | PFF0160c | enzyme activity, inhibitor, absorbance | 110
Cc1cc(Nc2ccc(C)c(Cl)c2)n2nc(C(F)(F)F)nc2n1 | PFF0160c | enzyme activity, inhibitor, absorbance | 29.1
CCCCCNC(=N)N/N=C/c1c[nH]c2ccc(OC)cc12 | 5-hydroxytryptamine receptor 2A (HTR2A, Homo sapiens, UniProt P28223) | calcium signal, antagonist, fluorescence | 1500
COc1ccccc1C1CN(CCNC(=O)c2nc(C)c[nH]2)Cc2ccccc2O1 (stereo not drawn) | PFF0160c | enzyme activity, inhibitor, absorbance | 3010
CCOC(=O)c1[nH]cc(Cc2cccc3ncoc23)c1C | PFF0160c | enzyme activity, inhibitor, absorbance | 100
CN(C)S(=O)(=O)c1ccc(Sc2ccccc2)c(C(=O)N2CCCC(C(N)=O)C2)c1 (stereo not drawn) | PFF0160c | enzyme activity, inhibitor, absorbance | 3670
Cc1c(C(=O)NC(C)c2nc[nH]n2)[nH]c(Cl)c1Cc1ccc(C(F)(F)F)nc1 (stereo not drawn) | PFF0160c | enzyme activity, inhibitor, absorbance | > 100000
Cc1cc(Nc2ccc3c(c2)CCC3)n2ncnc2n1 | PFF0160c E182D | enzyme activity, inhibitor, absorbance | > 10000
CNC(=O)[C@H](C)NC(=O)c1[nH]cc(Cc2ccc(C(F)(F)F)nc2)c1C | PFF0160c | enzyme activity, inhibitor, absorbance | 39000
Cc1nc(NC2CCc3cc(Br)ccc3C2)c2c(C)noc2n1 (stereo not drawn) | PFF0160c | enzyme activity, inhibitor, absorbance | 530
Cc1c(Cc2ccc(C(F)(F)F)nc2)c[nH]c1C(=O)N[C@@H](C)C(N)=O | PFF0160c | enzyme activity, inhibitor, absorbance | > 100000
O=S(=O)(O)c1nc2ccccc2[nH]1 | racE (Bacillus subtilis, UniProt P94556, N75L) | enzyme activity, inhibitor, absorbance | 198000
Cc1c(Cc2ccc(C(F)(F)F)nc2)c[nH]c1C(=O)NC(C)c1cc(C(N)=O)[nH]n1 (stereo not drawn) | PFF0160c | enzyme activity, inhibitor, absorbance | 350
Cc1nc(Nc2ccc(C(F)(F)F)cc2)c2c(C)noc2n1 | PFF0160c | enzyme activity, inhibitor, absorbance | 68
